Sampled rows, rich in hits. Any-hit rate of the full collection: about 2.9%.
OX1R antag-1 – antagonists of human orexin 1 receptor | AID 434989 | inhibition, % at 5 µM | CHO/OX1R cells, Fluo-8 calcium fluorescence, orexin A | actives 0.43% (n = 330,000);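 active = inhibition above its plate's threshold, mean inhibition of all tested compounds on the plate plus 3 SD, cut at about 37% in these data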;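 also: 0% = orexin A challenge wells and 100% = SB-334867-A antagonist wells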
Target sequence (O43613 whole entry, looked up): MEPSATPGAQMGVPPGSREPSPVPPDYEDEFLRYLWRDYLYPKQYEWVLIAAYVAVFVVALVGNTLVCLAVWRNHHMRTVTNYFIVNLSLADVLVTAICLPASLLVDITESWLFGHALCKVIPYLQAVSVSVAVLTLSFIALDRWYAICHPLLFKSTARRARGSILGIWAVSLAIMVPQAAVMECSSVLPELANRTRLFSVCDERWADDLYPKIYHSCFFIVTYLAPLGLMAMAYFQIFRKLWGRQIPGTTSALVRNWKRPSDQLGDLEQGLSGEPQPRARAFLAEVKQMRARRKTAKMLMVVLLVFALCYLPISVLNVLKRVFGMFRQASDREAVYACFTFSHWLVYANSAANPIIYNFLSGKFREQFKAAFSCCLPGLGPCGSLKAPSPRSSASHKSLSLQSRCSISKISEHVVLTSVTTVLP
M1 PAM parental – counter-screen for M1 PAMs: effect in parental CHO-K1 cells | ATP EC20, Fluo-8 calcium fluorescence; 0% at ATP EC20, 100% at ATP max | actives 0.02% (n = 360,000) | activation, % at 3 µM;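 active = activation above the run cutoff, the mean activation of all test compounds plus 3 SD, cut at about 40% in these data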;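 also: peak over basal fluorescence ratio in a 140 s read after ATP addition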
M1 ag parental – M1 agonist counterscreen hit in parental CHO-K1 cells; Fluo-8 calcium fluorescence; scaled to maximal ATP response, vehicle zero; activation, % at 3 µM; actives 0.48% (n = 360,000); AID 602248; in the data active = activation above about 15%;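 also: untransfected CHO-K1 host cells lacking M1 receptor as counterscreen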
OX1R antag-2 – antagonists of human orexin 1 receptor (OX1R) | inhibition, % at 6.6 µM | AID 485270 | actives 1.8% (n = 330,000) | O43613 | OX1R-expressing cells, FRET antagonist read-out; in the data active = inhibition mostly above about 38%, no sharp cut-off; inactive = mostly below about 40%;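 also: 0% = agonist challenge alone and 100% = reference antagonist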
CHO-K1 Ca antag – M1 antagonist counterscreen hit in parental CHO-K1 cells. actives 0.6% (n = 360,000). inhibition, % at 3 µM. AID 602250. ATP-induced calcium, Fluo-8 fluorescence;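 active = inhibition above a per-plate cutoff, the plate's mean sample inhibition plus 3 SD, cut at about 24% in these data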;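 also: 0% = DMSO plus EC80 ATP and 100% = DMSO alone without ATP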
CHO parental Ca – signal in parental CHO cells, OX1R antagonist counter-screen; AID 463079; inhibition, % at 5.6 µM; parental CHO-K1, ATP-induced calcium, Fluo-8 fluorescence; actives 0.63% (n = 330,000);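 active = inhibition above that plate's mean sample inhibition plus 3 SD, cut at about 26% in these data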;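 also: 0% = ATP-challenged DMSO wells and 100% = DMSO wells without ATP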
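Test system: untransfected parental CHO cell line; also added: ATP stimulus; dosing: 5.6 µM, single dose; signal: calcium-sensitive Fluo-8 fluorescence; measure: percent inhibition of ATP-evoked calcium rise, normalized to controls; benchmarks: low control ATP plus DMSO, high control DMSO only; replication: one well per compound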
Starred values were filed as active, the others as inactive; · = no result shown.

SMILES	OX1R antag-1	M1 PAM parental	M1 ag parental	OX1R antag-2	CHO-K1 Ca antag	CHO parental Ca
O=C(O)[C@@H](c1ccccc1)N1Cc2ccccc2C1=O	0	-10	0	4	30*	2
CC(=O)Nc1cccc(-c2ccnc3c2CC(C)(C(=O)Nc2ccc4c(c2)OCO4)O3)c1 (stereo not drawn)	·	-8	0	·	8	·
Cc1ccc2nc(SCC(=O)NCc3ccc4c(c3)OCO4)nc(=O)n2c1	0	-26	8	9	26*	3
CCc1cccc(NC(=O)C2CCN(S(=O)(=O)c3ccc4c(c3)CC(C)N4C(C)=O)CC2)c1 (stereo not drawn)	-17	4	6	16	5	14
COCOc1cccc(CN2CCC2(C)C(=O)Nc2ccc3c(c2)OCO3)c1 (stereo not drawn)	·	30	2	·	-14	·
COC(=O)CSc1nc2ccc(C)cc2[nH]1	0	-7	0	-2	-4	2
COc1ccc(C)cc1NC(=O)c1ccccc1NS(=O)(=O)c1cccc2cccnc12	15	24	0	70*	-10	-12
COc1ccccc1CNC(=O)[C@@H]1CCCN1S(=O)(=O)c1ccc(Cl)cc1	-29	1	2	28	-13	-18
Cc1cc(/C=C2/C(=N)N3C(=NC2=O)SN=C3S(C)(=O)=O)c(C)n1-c1ccccc1F	14	8	1	47*	0	-3
CCOC(=O)Cc1csc(NC(=O)c2ccc(C)cc2)n1	-3	-3	6	25	-9	-17
O=C(c1cc(=O)[nH]c2ccccc12)N(Cc1nnc(-c2ccccc2Cl)o1)C1CC1	-18	-4	2	21	1	2
O=C(Nc1nnc(-c2ccccc2)o1)c1nc2ccccc2s1	6	26	8	6	-12	28*
O=[N+]([O-])c1ccc2n[nH]nc2c1	-15	14	1	18	-8	-10
Cc1cc(C)c2cc(C#N)c(N3CCCN(C(=O)c4cnccn4)CC3)nc2c1	-13	-6	-1	51*	-5	-11
Cc1cc(C)n2nc(S(=O)(=O)N(CC(C)C)CC(C)C)nc2n1	-9	-8	0	7	25*	-8
Cc1cc(-c2ccc(C)c(S(=O)(=O)NCCCN3CCN(c4ccccc4F)CC3)c2)on1	67*	-23	12	40	8	61*
CC(C)(C)c1ccc(OCCNC(=O)Cc2ccc(F)cc2)cc1	-18	-12	4	25	27*	-23
CC(C)(C)c1ccc(OCC(O)CN(CCO)CC(O)Cn2ccc3ccccc32)cc1 (stereo not drawn)	5	15	1	12	2	-2
O=C(Cn1c(C(=O)OCCO)cc2ccccc21)c1ccccc1	-18	18	2	9	-11	6
COc1ccc(OC)c(CCNC(=O)Cc2ccc(NC(=O)C3=C(C)OCCS3)cc2)c1	·	13	0	·	-8	·
CCCn1c(=N)c(C(=O)NC2CCCC2)cc2c(=O)n3cccc(C)c3nc21	-20	19	0	81*	-1	-19
NC(=O)c1oc2ccccc2c1NC(=O)c1nc2ccccc2s1	-12	14	0	23	-9	-22
Cc1cccc(CN2CCC(CNC(=O)Cn3ncc4c([nH]c5ccccc54)c3=O)CC2)c1	-16	-22	0	7	14	-12
CCCN1C(=O)C(=O)c2cc(Cl)ccc21	3	22	0	49*	-9	-11
O=[N+]([O-])c1ccc(N2CCN(Cc3ccccc3)CC2)c2c1no[n+]2[O-]	·	7	19*	·	10	·
SMILES	OX1R antag-1	M1 PAM parental	M1 ag parental	OX1R antag-2	CHO-K1 Ca antag	CHO parental Ca
O=[N+]([O-])c1cc(Cl)c2cccnc2c1O	-4	-1	0	34	6	-8
Fc1ccc(CNCc2ccc3c(c2)OCO3)cc1	-16	-9	0	4	10	-5
CNc1snc(C)c1C(=O)OC(C)C(=O)c1ccc(F)cc1 (stereo not drawn)	-2	8	10	15	-8	-20
COc1cccc(C(=O)OC2CCN(C)CC2)c1	8	-14	-1	15	29*	4
COc1cc2c3c([nH]c2cc1F)C(=O)NCC3	-4	13	0	18	-5	-6
O=C(CCN1C(=O)S/C(=C\c2ccccc2)C1=O)N1CCOCC1	-8	9	2	56*	0	-8
CN1C(=O)[C@H]2[C@@H](/C=C/c3ccccc3)N3C(=O)CN(CCO)C(=O)[C@@]3(C)[C@H]2C1=O	1	17	1	13	-9	-4
O=C(NCCCN1CCN(CCCNC(=O)c2cc([N+](=O)[O-])ccc2Cl)CC1)c1cc([N+](=O)[O-])ccc1Cl	3	24	0	72*	-12	1
CCOC(=O)c1nn(-c2cccc(OC)c2)c2nc(Nc3ccccc3)cc(=O)n12	-5	12	2	14	5	94*
CC1=CC(C)(C)Nc2ccc(OC(=O)c3ccco3)cc21	2	14	2	51*	-6	-11
NC(=O)COc1c(-c2ccc(Br)o2)oc2ccccc2c1=O	7	-5	1	72*	-4	-13
O=C(Nc1ccc(C2=NCCN2)cc1)c1ccc(C(=O)Nc2ccc(C3=NCCN3)cc2)c([N+](=O)[O-])c1	-12	-5	1	38*	-3	-17
COC(=O)[C@H](C)N1C/C=C\COc2c(Cl)cc(Cl)cc2S1(=O)=O	-8	25	1	17	-11	-11
CN(C)c1ccc(C2CNC(c3ccc(Cl)c([N+](=O)[O-])c3)c3[nH]c4ccccc4c32)cc1 (stereo not drawn)	-16	7	1	31	-9	-13
O=C(Nc1ccccc1)c1cc(C2CCCN(C(=O)c3ccc4c(c3)CCO4)C2)on1 (stereo not drawn)	·	9	4	·	3	·
Cn1c(N=Cc2ccc([N+](=O)[O-])cc2)c(N)c(=O)n(C)c1=O	·	-18	0	·	3	·
Cc1cccn2c(=O)c3cc(C(=O)NCCc4ccccc4)c(=N)n(Cc4ccco4)c3nc12	-27	9	3	14	-21	-9
CCN1C(=O)/C(=C\C=C\c2ccccc2[N+](=O)[O-])SC1=S	·	5	1	·	5	·
CCOc1cc(/C=C2\C(=O)NN(c3ccccc3)C2=O)cc([N+](=O)[O-])c1O	-8	13	0	11	0	-6
COC(=O)c1ccc(Oc2ccc3nnc(C)n3n2)cc1	-17	-2	0	32	19	-9
Cn1c(=O)cc2c3c(c(N4CCCCC4)ccc31)C(=O)c1ccccc1-2	-26	-9	0	14	9	-11
O=[N+]([O-])c1ccc(Nc2ccccc2)c2nonc12	17	-5	12	68*	-8	16
Cc1cccc(Nc2nc(-c3c(C)nc4ccccn34)cs2)c1	70*	-8	12	32	10	43*
O=C(NCc1ccccn1)c1cc(S(=O)(=O)N2CCCCC2)ccc1Cl	-20	15	2	9	-14	-16

Assay outcomes (PubChem BioAssay)
